Experimental findings from PubChem BioAssay AID488775 (The Scripps Research Institute Molecular Screening Center, 2010) are described below.

SMILES strings stand for the structures. Activity calls are given as the source filed them.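 Rule for the calls: active = inhibition of the reporter signal above 10%; inactive = the rest.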

In the assay the test system is GAL4DBD-VP16 transactivation domain fusion (Human herpesvirus 1 VP16). Description: GAL4-VP16 transactivation inhibitors, confirmation, counter-screen for LRH1 inverse agonist project, cell-based, luminescence, HEK293T, powder samples (AID 488775). Conditions: HEK293T GAL4-VP16 UAS-luciferase reporter, 18-24 h; at 5 µM; active compounds read high. An outline of the steps: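 System: HEK293T cells with GAL4–VP16 fusion and UAS-luciferase reporter; Measured by: luciferase reporter luminescence; Read-out: percent inhibition from averaged fold change relative to DMSO vehicle wells.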

For `CCn1c(=O)cc(N2CCN(c3ccccc3)CC2)[nH]c1=O`, the inhibition was -7% (inactive). The result for `O=c1cc(N2CCN(c3cccc(Cl)c3)CC2)[nH]c(=O)n1C1CCCCC1` reads 1% (inactive). As for `COc1ccc(N2CCN(c3cc(=O)n(C4CCCCC4)c(=O)[nH]3)CC2)cc1`, the figure is 1% (inactive); as for `O=c1cc(N2CCC(Cc3ccccc3)CC2)[nH]c(=O)n1C1CCCCC1`, 26%; as for `CC(C)Cn1c(=O)cc(N2CCN(c3cccc(C(F)(F)F)c3)CC2)[nH]c1=O`, 8% (inactive). As for `O=c1cc(N2CCN(c3cccc(Br)c3)CC2)[nH]c(=O)n1C1CCCCC1`, the figure is -4% (inactive); as for `O=C(c1ccccc1)N1CCN(c2cc(=O)n(C3CCCCC3)c(=O)[nH]2)CC1`, 8% (inactive); as for `O=c1cc(N2CCN(c3ccc(F)cc3)CC2)[nH]c(=O)n1C1CCCCC1`, -9% (inactive). `Cn1c(=O)cc(N2CCN(c3cccc(Cl)c3)CC2)[nH]c1=O`: the inhibition is -1% (inactive).

In the case of `Cn1c(=O)cc(N2CCN(c3ccc(F)cc3)CC2)[nH]c1=O`, the inhibition was -13% (inactive).

On to `CCOC(=O)N1CCN(c2cc(=O)n(C3CCCCC3)c(=O)[nH]2)CC1`, for which the inhibition was -6% (inactive). For `Cc1cc(C)cc(N2CCN(c3cc(=O)n(C4CCCCC4)c(=O)[nH]3)CC2)c1`, the inhibition was -6% (inactive). As for `O=C(c1ccco1)N1CCN(c2cc(=O)n(C3CCCCC3)c(=O)[nH]2)CC1`, the figure is 17%; as for `O=c1cc(N2CCN(c3ccc(F)cc3F)CC2)[nH]c(=O)n1C1CCCCC1`, 26%; as for `O=c1cc(N2CCN(c3cccc(C(F)(F)F)c3)CC2)[nH]c(=O)n1-c1ccccc1`, -3% (inactive). On to `O=c1cc(N2CCN(c3ccccc3)CC2)[nH]c(=O)n1C1CCCCC1`, for which the inhibition is -16% (inactive). As for `CC1CCN(c2cc(=O)n(Cc3ccc(F)cc3)c(=O)[nH]2)CC1`, the figure is -7% (inactive).

Consider `COC(=O)C1CCN(c2cc(=O)n(C3CCCCC3)c(=O)[nH]2)CC1`, for which the inhibition was -12% (inactive). In the case of `O=c1cc(N2CCN(c3ccccc3Cl)CC2)[nH]c(=O)n1C1CCCCC1`, the inhibition was 1% (inactive).

Consider `O=c1cc(N2CCN(c3ccccc3C(F)(F)F)CC2)[nH]c(=O)n1C1CCCCC1`, for which the inhibition was 14%. On to `O=c1cc(N2CCN(c3cccc(Cl)c3Cl)CC2)[nH]c(=O)n1C1CCCCC1`, for which the inhibition is -5% (inactive). As for `Cc1ccc(Cl)cc1N1CCN(c2cc(=O)n(C3CCCCC3)c(=O)[nH]2)CC1`, the figure is 0% (inactive). The result for `CCn1c(=O)cc(N2CCN(c3cccc(Cl)c3)CC2)[nH]c1=O` reads 5% (inactive); that for `O=c1cc(N2CCN(c3ccc(C(F)(F)F)cc3)CC2)[nH]c(=O)n1C1CCCCC1`, -5% (inactive). As for `CCN1CCN(c2cc(=O)n(C3CCCCC3)c(=O)[nH]2)CC1`, the inhibition was 0% (inactive). The result for `O=c1cc(N2CCN(c3ncccc3C(F)(F)F)CC2)[nH]c(=O)n1C1CCCCC1` reads 13%; that for `O=c1cc(N2CCN(c3cccc(C(F)(F)F)c3)CC2)n(Cc2ccccc2)c(=O)n1C1CCCCC1`, -1% (inactive).

`CCn1c(=O)cc(N2CCN(c3cccc(C(F)(F)F)c3)CC2)[nH]c1=O`: the inhibition was 1% (inactive).

Turning to `O=c1cc(N2CCN(c3ccccc3)CC2)[nH]c(=O)n1Cc1ccc(F)cc1`, the inhibition was -5% (inactive).

Turning to `O=c1cc(N2CCCCC2)[nH]c(=O)n1C1CCCCC1`, the inhibition was 0% (inactive).

Take `CC1CCN(c2cc(=O)n(C3CCCCC3)c(=O)[nH]2)CC1`: the inhibition is 6% (inactive).

Take `O=c1cc(N2CCN(c3cccc(C(F)(F)F)n3)CC2)[nH]c(=O)n1C1CCCCC1`: the inhibition is 3% (inactive). As for `O=c1cc(N2CCc3ccccc32)[nH]c(=O)n1C1CCCCC1`, the figure is -11% (inactive); as for `O=c1cc(N2CCN(C3CCCCC3)CC2)[nH]c(=O)n1C1CCCCC1`, 0% (inactive); as for `O=c1cc(N2CCN(C(c3ccccc3)c3ccccc3)CC2)[nH]c(=O)n1C1CCCCC1`, 11% (inactive).

`O=c1cc(N2CCN(Cc3ccc(Cl)cc3)CC2)[nH]c(=O)n1C1CCCCC1`: the inhibition was -4% (inactive). The result for `C=CCn1c(=O)cc(N2CCN(c3cccc(C(F)(F)F)c3)CC2)[nH]c1=O` reads 1% (inactive); that for `O=c1cc(N2CCN(c3ccnc4cc(Cl)ccc34)CC2)[nH]c(=O)n1C1CCCCC1`, 7% (inactive); that for `C=CCN1CCN(c2cc(=O)n(C3CCCCC3)c(=O)[nH]2)CC1`, -48% (inactive). As for `O=c1cc(N2CCN(c3nccc4occc34)CC2)[nH]c(=O)n1C1CCCCC1`, the figure is -4% (inactive); as for `O=c1cc(N2CCN(CCN3CCOCC3)CC2)[nH]c(=O)n1C1CCCCC1`, 26%. Regarding `N#CCn1c(N2CCN(c3cccc(C(F)(F)F)c3)CC2)cc(=O)n(C2CCCCC2)c1=O`, the inhibition is 2% (inactive).

For `O=c1cc(N2CCOCC2)[nH]c(=O)n1C1CCCCC1`, the inhibition is 9% (inactive). The result for `C=CCn1c(N2CCN(c3cccc(C(F)(F)F)c3)CC2)cc(=O)n(C2CCCCC2)c1=O` reads 20%. The result for `Cc1ccc(C)n1CCN1CCN(c2cc(=O)n(C3CCCCC3)c(=O)[nH]2)CC1` reads 17%; that for `O=c1cc(N2CCCC2)[nH]c(=O)n1C1CCCCC1`, -6% (inactive); that for `O=c1cc(N2CCN(c3cccc(Cl)c3)CC2)[nH]c(=O)[nH]1`, 3% (inactive). As for `O=c1cc(N2CCN(c3nc(-c4ccccc4)ns3)CC2)[nH]c(=O)n1C1CCCCC1`, the figure is -27% (inactive).

Turning to `O=c1cc(N2CCN(c3cccc(C(F)(F)F)c3)CC2)[nH]c(=O)n1Cc1ccccc1`, the inhibition was 6% (inactive).

Take `CCn1c(=O)cc(N2CCN(Cc3ccccc3)CC2)[nH]c1=O`: the inhibition was -10% (inactive).

Take `O=c1cc(N2CCN(c3ncccc3Cl)CC2)[nH]c(=O)n1C1CCCCC1`: the inhibition was 16%. For `O=c1cc(N2CCN(c3ccccn3)CC2)[nH]c(=O)n1C1CCCCC1`, the inhibition is -8% (inactive). On to `O=c1cc(N2CCN(c3cc(C(F)(F)F)ccn3)CC2)[nH]c(=O)n1C1CCCCC1`, for which the inhibition was -12% (inactive). On to `CCn1c(=O)cc(N2CCN(C(=O)c3ccco3)CC2)[nH]c1=O`, for which the inhibition was 0% (inactive).

Take `CCn1c(=O)cc(N2CCN(c3ccc(F)cc3)CC2)[nH]c1=O`: the inhibition is -7% (inactive). For `O=c1cc(N2CCN(c3cc(Cl)cc(Cl)c3)CC2)[nH]c(=O)n1C1CCCCC1`, the inhibition was 1% (inactive). As for `O=c1cc(N2CCN(c3cccc(Cl)n3)CC2)[nH]c(=O)n1C1CCCCC1`, the figure is -7% (inactive); as for `O=c1cc(N2CCN(Cc3ccc4c(c3)OCO4)CC2)[nH]c(=O)n1C1CCCCC1`, -5% (inactive).

Turning to `O=c1cc(N2CCN(c3cccc(C(F)(F)F)c3)CC2)[nH]c(=O)n1C1CCCCC1`, the inhibition is -6% (inactive).
